We go through three compounds from PubChem BioAssay AID492985 (Sanford-Burnham Center for Chemical Genomics, 2010).

Chain of Apelin receptor (Homo sapiens) (P35414 whole entry, looked up, the tested form may be a part): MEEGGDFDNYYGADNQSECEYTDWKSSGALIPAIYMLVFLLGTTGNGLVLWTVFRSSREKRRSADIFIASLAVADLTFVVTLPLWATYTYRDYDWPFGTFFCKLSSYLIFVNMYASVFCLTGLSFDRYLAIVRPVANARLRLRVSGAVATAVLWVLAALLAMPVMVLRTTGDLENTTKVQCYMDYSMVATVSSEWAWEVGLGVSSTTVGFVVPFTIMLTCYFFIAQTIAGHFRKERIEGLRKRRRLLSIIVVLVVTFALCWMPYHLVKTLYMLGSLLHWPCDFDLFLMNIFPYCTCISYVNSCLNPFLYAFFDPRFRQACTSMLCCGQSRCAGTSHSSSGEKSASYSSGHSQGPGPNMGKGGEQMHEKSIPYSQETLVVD

The experiment addresses Apelin receptor (Homo sapiens) (UniProt P35414). Nature of the experiment: APJ receptor agonists, beta-arrestin recruitment, SAR follow-up, cell-based, CHO-K1 AGTRL-1, PathHunter luminescence, set 3 (AID 492985). An outline of the steps: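 System – CHO-K1 APJ β-arrestin reporter cells · Dosing – compound dose-response series with DMSO equalised across wells · Times – compound exposure 90 min at 25 °C, detection reagent 60 min · Detection – luminescence from β-gal fragment complementation upon β-arrestin recruitment · Control set – apelin-13 reference wells, 30 nM as dispensed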
On to `CC1=CC(=O)C(C(C)C)=C/C1=N/OS(=O)(=O)c1ccc(C#N)cc1`, for which the EC50 is 3.52 µM.

On to `CC1=CC(=O)C(C(C)C)=C/C1=N/OS(=O)(=O)c1ccc(F)cc1`, for which the EC50 is 7.15 µM. As for `CC1=CC(=O)C(C(C)C)=C/C1=N/OS(=O)(=O)c1ccc(C(C)C)cc1`, the EC50 is 5.56 µM.
